The results in this text go back to ChEMBL document CHEMBL1155379, “Effect of 3'-end capping of aptamer with various 2',4'-bridged nucleotides: Enzymatic post-modification toward a practical use of polyclonal aptamers” (Bioorg Med Chem Lett, 2010).

The target in data set [1] is Prothrombin (Homo sapiens, UniProt P00734). The data set can be described thus: Binding affinity to human thrombin after 30 mins by non-equilibrium capillary electrophoresis. The procedure, abridged:
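Capillary electrophoresis of aptamer–thrombin mixtures: aptamer 1 nM with thrombin 4 nM in 20 mM Tris-HCl (1 mM MgCl2) pH 7.4 sample buffer; running buffer 100 mM sodium borate pH 8.35; separation +12 kV, injection 0.5 psi × 7.8 s. Kd derived from binding saturation curves over varied thrombin concentrations.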

A short description of data set [2]: Chemical stability in presence of snake venom phosphodiesterase 1 assessed as oligonucleotide degradation after 120 mins by PAGE. It is filed as physicochemical. Conditions: 2 h.
The nature of data set [3]: Chemical stability in presence of 80% (v/v) human serum assessed as intact compound remaining after 8 hrs by PAGE. It is filed as physicochemical. Conditions: read-out: Stability. The procedure, abridged:
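Aptamer incubated in 80% v/v human serum at 37 °C for 8 h; intact full-length aptamer remaining quantified.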

Turning to `C=C1NC(=O)C(C)=CN1[C@H]1C[C@H](OP(=O)(O)OC[C@H]2O[C@@H](n3cnc4c(=O)[nH]c(N)nc43)[C@H](O)[C@@H]2OP(=O)(O)OC[C@H]2O[C@@H](n3cnc4c(N)ncnc43)[C@H](O)[C@@H]2OP(=O)(O)OC[C@H]2O[C@@H](n3ccc(N)nc3=O)[C@H](O)[C@@H]2OP(=O)(O)OC[C@H]2O[C@@H](n3cc(C)c(=O)[nH]c3=O)C[C@@H]2OP(=O)(O)OC[C@@]23CNO[C@@H]([C@H](n4cc(C)c(=O)[nH]c4=O)O2)[C@@H]3O)[C@@H](COP(=O)(O)O[C@H]2[C@@H](O)[C@H](n3cnc4c(=O)[nH]c(N)nc43)O[C@@H]2COP(=O)(O)O[C@H]2[C@@H](O)[C@H](n3cnc4c(=O)[nH]c(N)nc43)O[C@@H]2COP(=O)(O)O[C@H]2[C@@H](O)[C@H](n3cnc4c(=O)[nH]c(N)nc43)O[C@@H]2COP(=O)(O)O[C@H]2[C@@H](O)[C@H](n3cnc4c(=O)[nH]c(N)nc43)O[C@@H]2COP(=O)(O)O[C@H]2C[C@H](n3cc(C)c(=O)[nH]c3=O)O[C@@H]2COP(=O)(O)O[C@H]2C[C@H](n3cc(C)c(=O)[nH]c3=O)O[C@@H]2COP(=O)(O)O[C@H]2[C@@H](O)[C@H](n3cnc4c(=O)[nH]c(N)nc43)O[C@@H]2COP(=O)(O)O[C@H]2[C@@H](O)[C@H](n3cnc4c(=O)[nH]c(N)nc43)O[C@@H]2COP(=O)(O)O[C@H]2[C@@H](O)[C@H](n3cnc4c(N)ncnc43)O[C@@H]2COP(=O)(O)O[C@H]2[C@@H](O)[C@H](n3ccc(N)nc3=O)O[C@@H]2COP(=O)(O)O[C@H]2[C@@H](O)[C@H](n3cnc4c(=O)[nH]c(N)nc43)O[C@@H]2COP(=O)(O)O[C@H]2[C@@H](O)[C@H](n3cnc4c(=O)[nH]c(N)nc43)O[C@@H]2COP(=O)(O)O[C@H]2[C@@H](O)[C@H](n3cnc4c(=O)[nH]c(N)nc43)O[C@@H]2COP(=O)(O)O[C@H]2[C@@H](O)[C@H](n3cnc4c(N)ncnc43)O[C@@H]2COP(=O)(O)O[C@H]2C[C@H](n3cc(C)c(=O)[nH]c3=O)O[C@@H]2COP(=O)(O)O[C@H]2[C@@H](O)[C@H](n3cnc4c(=O)[nH]c(N)nc43)O[C@@H]2COP(=O)(O)O[C@H]2[C@@H](O)[C@H](n3cnc4c(=O)[nH]c(N)nc43)O[C@@H]2COP(=O)(O)O[C@H]2C[C@H](n3cc(C)c(=O)[nH]c3=O)O[C@@H]2COP(=O)(O)O[C@H]2[C@@H](O)[C@H](n3cnc4c(=O)[nH]c(N)nc43)O[C@@H]2COP(=O)(O)O[C@H]2[C@@H](O)[C@H](n3ccc(N)nc3=O)O[C@@H]2COP(=O)(O)O[C@H]2[C@@H](O)[C@H](n3ccc(N)nc3=O)O[C@@H]2COP(=O)(O)O[C@H]2C[C@H](n3cc(C)c(=O)[nH]c3=O)O[C@@H]2COP(=O)(O)O[C@H]2[C@@H](O)[C@H](n3cnc4c(=O)[nH]c(N)nc43)O[C@@H]2COP(=O)(O)O[C@H]2[C@@H](O)[C@H](n3cnc4c(N)ncnc43)O[C@@H]2COc2ccc3c(c2)Oc2cc(O)ccc2C32OC(=O)c3ccccc32)O1` (stereo partly drawn), in data set [1], binding was put at a Kd of 0.21 nM. In addition, the Stability result in data set [2] is “Stable”. Moreover, in data set [3], the remaining at 8 h was 20%.
